In paper PMC2998688 (British Journal of Pharmacology, 2010):
Where “and” joins values, the source holds several entries; their conditions need not be identical. Equal values may be shown once.

What was measured:
[1] = molecular target: rat IP3R1 (recombinant, expressed in DT40 cells) (Rattus norvegicus, UniProt P29994); test: Ca2+ release from intracellular stores of permeabilized DT40-IP3R1 cells; assay type: cell-based; conditions: for fold more potent than IP3 in functional assays: Ca2+ release, relative to IP3
rat IP3R1 (recombinant, expressed in DT40 cells), sequence (P29994 1-2735 isoform P29994-2): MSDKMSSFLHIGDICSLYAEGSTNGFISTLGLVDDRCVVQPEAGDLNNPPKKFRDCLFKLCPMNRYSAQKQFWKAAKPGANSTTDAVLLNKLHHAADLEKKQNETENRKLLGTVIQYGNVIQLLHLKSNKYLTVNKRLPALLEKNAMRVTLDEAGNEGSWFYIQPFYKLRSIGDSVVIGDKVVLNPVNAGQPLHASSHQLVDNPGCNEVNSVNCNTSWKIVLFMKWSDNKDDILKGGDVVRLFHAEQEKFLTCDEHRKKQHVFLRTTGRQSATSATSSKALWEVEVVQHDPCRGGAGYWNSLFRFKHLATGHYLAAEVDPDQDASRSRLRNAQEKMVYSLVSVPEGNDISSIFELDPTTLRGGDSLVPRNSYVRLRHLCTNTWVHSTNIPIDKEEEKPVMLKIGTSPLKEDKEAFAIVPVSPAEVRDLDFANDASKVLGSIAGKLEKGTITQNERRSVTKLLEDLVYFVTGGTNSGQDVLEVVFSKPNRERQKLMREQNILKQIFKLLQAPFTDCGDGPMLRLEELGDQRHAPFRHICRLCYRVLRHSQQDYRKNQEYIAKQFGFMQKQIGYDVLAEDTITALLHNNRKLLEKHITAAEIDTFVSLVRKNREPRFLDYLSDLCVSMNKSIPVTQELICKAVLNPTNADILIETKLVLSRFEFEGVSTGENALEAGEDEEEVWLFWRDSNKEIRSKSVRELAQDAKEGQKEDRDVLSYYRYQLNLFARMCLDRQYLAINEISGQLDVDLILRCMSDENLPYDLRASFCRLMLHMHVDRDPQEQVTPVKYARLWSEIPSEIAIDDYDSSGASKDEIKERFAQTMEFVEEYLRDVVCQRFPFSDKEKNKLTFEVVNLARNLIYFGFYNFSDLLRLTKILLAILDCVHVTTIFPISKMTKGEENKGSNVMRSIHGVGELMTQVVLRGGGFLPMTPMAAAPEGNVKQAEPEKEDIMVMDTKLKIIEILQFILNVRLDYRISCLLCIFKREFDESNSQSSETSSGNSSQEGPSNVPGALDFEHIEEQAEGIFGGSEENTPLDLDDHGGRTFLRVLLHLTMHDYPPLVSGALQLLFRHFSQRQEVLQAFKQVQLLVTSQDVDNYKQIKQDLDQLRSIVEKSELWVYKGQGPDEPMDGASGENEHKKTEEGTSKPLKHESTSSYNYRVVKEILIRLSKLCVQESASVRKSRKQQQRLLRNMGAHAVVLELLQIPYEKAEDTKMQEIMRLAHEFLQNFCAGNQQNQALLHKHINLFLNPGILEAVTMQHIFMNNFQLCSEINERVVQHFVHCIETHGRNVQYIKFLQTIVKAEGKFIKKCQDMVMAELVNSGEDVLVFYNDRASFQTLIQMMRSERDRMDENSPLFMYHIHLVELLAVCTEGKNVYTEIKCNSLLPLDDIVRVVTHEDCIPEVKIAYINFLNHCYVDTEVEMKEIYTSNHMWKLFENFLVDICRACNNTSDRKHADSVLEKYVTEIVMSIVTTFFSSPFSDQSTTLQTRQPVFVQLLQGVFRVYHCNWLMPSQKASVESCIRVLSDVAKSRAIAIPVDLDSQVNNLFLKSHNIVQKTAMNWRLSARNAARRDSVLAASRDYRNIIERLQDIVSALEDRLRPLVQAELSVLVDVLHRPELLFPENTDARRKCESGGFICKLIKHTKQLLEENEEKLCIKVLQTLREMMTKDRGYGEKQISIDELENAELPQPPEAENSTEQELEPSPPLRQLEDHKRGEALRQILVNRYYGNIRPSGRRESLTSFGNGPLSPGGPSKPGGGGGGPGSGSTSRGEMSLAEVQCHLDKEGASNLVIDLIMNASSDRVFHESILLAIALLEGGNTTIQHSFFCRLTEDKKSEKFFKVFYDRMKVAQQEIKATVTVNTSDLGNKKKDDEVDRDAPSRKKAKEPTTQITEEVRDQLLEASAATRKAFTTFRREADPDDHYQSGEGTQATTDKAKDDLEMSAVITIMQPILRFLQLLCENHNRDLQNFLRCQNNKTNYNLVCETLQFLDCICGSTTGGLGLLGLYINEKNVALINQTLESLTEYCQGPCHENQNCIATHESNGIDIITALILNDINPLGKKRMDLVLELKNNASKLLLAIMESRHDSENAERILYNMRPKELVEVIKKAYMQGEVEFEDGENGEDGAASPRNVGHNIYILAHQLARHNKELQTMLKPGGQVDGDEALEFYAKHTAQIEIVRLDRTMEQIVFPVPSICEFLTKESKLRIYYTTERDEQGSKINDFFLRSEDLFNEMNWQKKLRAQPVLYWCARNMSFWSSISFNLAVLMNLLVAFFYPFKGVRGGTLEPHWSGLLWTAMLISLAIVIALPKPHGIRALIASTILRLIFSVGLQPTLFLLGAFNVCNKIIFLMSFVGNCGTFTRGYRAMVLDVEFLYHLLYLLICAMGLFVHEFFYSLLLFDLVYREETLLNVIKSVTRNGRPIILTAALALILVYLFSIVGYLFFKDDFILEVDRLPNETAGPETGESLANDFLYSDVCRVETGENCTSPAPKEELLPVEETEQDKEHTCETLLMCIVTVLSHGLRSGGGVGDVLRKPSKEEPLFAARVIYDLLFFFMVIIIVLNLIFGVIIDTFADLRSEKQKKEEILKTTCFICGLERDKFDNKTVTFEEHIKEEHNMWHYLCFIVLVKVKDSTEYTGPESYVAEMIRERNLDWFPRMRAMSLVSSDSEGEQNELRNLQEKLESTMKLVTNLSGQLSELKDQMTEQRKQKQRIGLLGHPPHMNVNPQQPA

[2] = molecular target: IP3R1^R568Q (Rattus norvegicus, UniProt P29994, DEL318-332/R568Q); test: Ca2+ release from permeabilized DT40 cells expressing only IP3R1^R568Q; assay type: cell-based
Outline: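 Mag-fluo-4 AM (20 µM, 1 h, 20°C) loaded into DT40 cells lacking endogenous IP3R and stably expressing mutant rat IP3R1. Cells were saponin-permeabilized (10 µg·mL−1) into Mg2+-free CLM with 10 µM FCCP, free Ca2+ ~220 nM. Stores were loaded with 1.5 mM MgATP before test compound was added. Fluorescence was read at 485/520 nm, 20°C. Release is a fraction of ATP-dependent uptake, Hill-fitted for EC50, with ΔpEC50 versus wild type from log values. Three determinations per experiment, 4–6 experiments.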

[3] = molecular target: IP3R1^R504Q (Rattus norvegicus, UniProt P29994, DEL318-332/R504Q); test: Ca2+ release from permeabilized DT40 cells expressing only IP3R1^R504Q; assay type: cell-based
[4] = molecular target: full-length IP3R1 (Rattus norvegicus, UniProt P29994); assay type: binding; conditions: full-length IP3R1, TEM
[5] = molecular target: NT (residues 1–604) of IP3R1 (Rattus norvegicus, UniProt P29994, DEL318-332); test: Equilibrium-competition 3H-IP3 binding to the NT fragment; conditions: for Binding ΔpKd, IP3 / AdA: pair IP3 / AdA
NT (residues 1–604) of IP3R1, sequence (P29994 1-589 isoform P29994-2 limits assumed, stated change not applied): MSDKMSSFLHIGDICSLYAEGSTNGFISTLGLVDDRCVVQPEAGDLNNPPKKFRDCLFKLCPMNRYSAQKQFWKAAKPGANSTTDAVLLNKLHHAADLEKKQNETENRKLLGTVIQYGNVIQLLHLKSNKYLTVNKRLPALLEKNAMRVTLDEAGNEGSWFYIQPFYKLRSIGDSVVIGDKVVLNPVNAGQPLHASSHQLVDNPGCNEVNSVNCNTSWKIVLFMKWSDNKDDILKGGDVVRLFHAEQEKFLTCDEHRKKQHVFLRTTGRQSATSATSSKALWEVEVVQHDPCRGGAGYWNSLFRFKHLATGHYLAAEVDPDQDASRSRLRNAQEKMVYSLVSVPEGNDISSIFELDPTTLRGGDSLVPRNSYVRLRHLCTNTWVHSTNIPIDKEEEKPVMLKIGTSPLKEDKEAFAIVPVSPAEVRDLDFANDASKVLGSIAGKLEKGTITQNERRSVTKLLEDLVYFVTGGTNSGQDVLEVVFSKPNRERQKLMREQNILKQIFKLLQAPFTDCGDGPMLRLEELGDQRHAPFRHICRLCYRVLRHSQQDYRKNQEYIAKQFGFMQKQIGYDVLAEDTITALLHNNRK
Outline: (§1)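 Rat IP3R1 N-terminal fragment (residues 1–604, lacking S1 site), His6-tagged, wild type or point mutant, expressed in E. coli BL21(DE3) as bacterial lysate (~1–10 µg protein). Competed against 1.5 nM 3H-IP3 for 5 min at 4°C in TEM (50 mM Tris, 1 mM EDTA, pH 8.3) or, for wild-type NT only, CLM (pH 7.0). Counted after PEG precipitation. Hill fit; Kd by Cheng–Prusoff; ΔpKd from log values.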

[6] = molecular target: NT^R568Q fragment of IP3R1 (Rattus norvegicus, UniProt P29994, DEL318-332/R568Q); test: Equilibrium-competition 3H-IP3 binding to NT^R568Q
NT^R568Q fragment of IP3R1, sequence (P29994 1-589 isoform P29994-2 R553Q limits assumed): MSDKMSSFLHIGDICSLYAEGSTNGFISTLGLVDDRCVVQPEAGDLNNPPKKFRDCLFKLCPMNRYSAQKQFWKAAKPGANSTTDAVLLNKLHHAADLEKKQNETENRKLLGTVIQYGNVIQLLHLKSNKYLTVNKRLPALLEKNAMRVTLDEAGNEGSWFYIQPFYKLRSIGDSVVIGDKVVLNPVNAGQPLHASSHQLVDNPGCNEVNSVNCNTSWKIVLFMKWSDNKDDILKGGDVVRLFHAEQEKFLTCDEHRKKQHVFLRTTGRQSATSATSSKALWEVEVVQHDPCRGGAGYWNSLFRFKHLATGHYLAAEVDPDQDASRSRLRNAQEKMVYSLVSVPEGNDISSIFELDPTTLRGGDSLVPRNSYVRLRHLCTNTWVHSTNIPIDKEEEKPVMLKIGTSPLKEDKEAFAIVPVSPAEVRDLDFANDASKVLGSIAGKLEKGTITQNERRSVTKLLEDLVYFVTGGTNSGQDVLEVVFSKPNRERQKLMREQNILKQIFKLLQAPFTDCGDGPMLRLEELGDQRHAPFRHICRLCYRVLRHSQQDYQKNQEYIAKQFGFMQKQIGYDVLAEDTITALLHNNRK
Outline: as §1

[7] = molecular target: NT^R504Q fragment of IP3R1 (Rattus norvegicus, UniProt P29994, DEL318-332/R504Q); test: Equilibrium-competition 3H-IP3 binding to NT^R504Q; conditions: TEM
Outline: as §1

[8] = molecular target: IBC (IP3-binding core, residues 224–604 of IP3R1) (Rattus norvegicus, UniProt P29994); test: Equilibrium-competition 3H-IP3 binding to the IBC; conditions: CLM
IBC (IP3-binding core, residues 224–604 of IP3R1), sequence (P29994 224-604): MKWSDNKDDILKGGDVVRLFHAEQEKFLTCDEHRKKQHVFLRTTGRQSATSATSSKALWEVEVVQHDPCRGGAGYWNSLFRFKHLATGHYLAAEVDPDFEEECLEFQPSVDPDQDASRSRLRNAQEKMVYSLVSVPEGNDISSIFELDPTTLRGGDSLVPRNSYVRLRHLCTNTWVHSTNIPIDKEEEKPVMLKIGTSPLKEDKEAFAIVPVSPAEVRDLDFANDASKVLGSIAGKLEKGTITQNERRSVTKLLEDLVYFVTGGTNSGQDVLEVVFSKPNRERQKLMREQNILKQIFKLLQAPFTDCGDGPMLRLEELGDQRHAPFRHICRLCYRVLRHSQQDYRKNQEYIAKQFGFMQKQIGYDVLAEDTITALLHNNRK
Outline: (§2)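 His6-tagged rat IP3R1 IBC (residues 224–604, S1 site included), wild type or point mutant, expressed in E. coli BL21(DE3) (0.5 mM IPTG, 20 h, 15°C). Lysate (~1–10 µg protein) incubated 5 min at 4°C in CLM (pH 7.0, free Ca2+ 220 nM) with 3H-IP3 (0.75–3 nM) and competitor. PEG/γ-globulin precipitation, scintillation counting. Hill fit; Kd by Cheng–Prusoff; ΔpKd from log differences.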

[9] = molecular target: IBC^R568Q fragment of IP3R1 (Rattus norvegicus, UniProt P29994, R568Q); test: Equilibrium-competition 3H-IP3 binding to IBC^R568Q
IBC^R568Q fragment of IP3R1, sequence (P29994 224-604 R568Q): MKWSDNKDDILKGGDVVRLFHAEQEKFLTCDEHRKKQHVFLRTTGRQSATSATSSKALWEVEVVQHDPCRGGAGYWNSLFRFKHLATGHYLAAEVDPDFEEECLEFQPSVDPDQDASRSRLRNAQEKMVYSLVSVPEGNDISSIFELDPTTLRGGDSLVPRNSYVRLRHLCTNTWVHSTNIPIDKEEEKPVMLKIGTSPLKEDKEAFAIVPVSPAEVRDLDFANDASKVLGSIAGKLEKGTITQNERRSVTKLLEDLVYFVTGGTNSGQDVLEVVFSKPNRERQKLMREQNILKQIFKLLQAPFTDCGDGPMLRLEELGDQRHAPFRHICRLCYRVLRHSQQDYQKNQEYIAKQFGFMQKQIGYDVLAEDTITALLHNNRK
Outline: as §2

[10] = molecular target: IBC^R504Q fragment of IP3R1 (Rattus norvegicus, UniProt P29994, R504Q); test: Equilibrium-competition 3H-IP3 binding to IBC^R504Q; conditions: CLM
IBC^R504Q fragment of IP3R1, sequence (P29994 224-604 R504Q): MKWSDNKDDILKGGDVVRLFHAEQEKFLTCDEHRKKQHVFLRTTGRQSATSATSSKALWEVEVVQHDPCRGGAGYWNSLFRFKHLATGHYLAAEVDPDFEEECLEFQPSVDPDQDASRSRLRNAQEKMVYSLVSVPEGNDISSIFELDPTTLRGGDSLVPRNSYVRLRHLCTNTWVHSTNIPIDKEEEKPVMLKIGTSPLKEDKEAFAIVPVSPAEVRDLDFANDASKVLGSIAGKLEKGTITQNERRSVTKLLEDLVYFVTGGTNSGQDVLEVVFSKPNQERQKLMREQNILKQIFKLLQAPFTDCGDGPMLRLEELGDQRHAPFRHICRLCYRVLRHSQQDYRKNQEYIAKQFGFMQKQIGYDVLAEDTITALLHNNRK
Outline: as §2

[11] = test system: IP3R; conditions: recalculated from published data; ref Takahashi et al., 1994a,b,c; cited from earlier work

EC50 ([1]; Ca2+ release EC50, DT40 cells expressing wild-type IP3R1): 3 nM
EC50 ([1]; Ca2+ release pEC50 ± SEM, permeabilized DT40-IP3R1 cells, CLM): 3.09 nM
fold more potent than IP3 in functional assays ([1]; CLM): ~12 fold
fold more potent than IP3 in functional assays ([1]; CLM, listed as Adenophostin A): at least 12 fold
Ca2+ release, Release (%) ([1]; maximal Ca2+ release, fraction of ATP-dependent uptake, wild-type IP3R1): 78 ± 3%
Ca2+ release ΔpEC50, IP3 / AdA ([1]; pair IP3 / AdA, DT40-IP3R1 cells): 1.09 ± 0.05
Ca2+ release nHill ± SEM ([1]; permeabilized DT40-IP3R1 cells, CLM): 1.4 ± 0.1
EC50 [2]: 20 nM
Relative potency ΔpEC50, R568Q / wild-type IP3R1 ([2]; Ca2+ release, IP3R1^R568Q vs IP3R1): 0.81 ± 0.07
fold reduction of potency in IP3R1^R568Q cells ([2]; Ca2+ release, vs wild-type IP3R1): sixfold
Ca2+ release nHill ± SEM ([2]; IP3R1^R568Q): 1.0 ± 0.2
Release (%) ([2]; maximal Ca2+ release, IP3R1^R568Q): 53 ± 3%
EC50 [3]: 604 nM
Relative potency ΔpEC50, R504Q / wild-type IP3R1 ([3]; Ca2+ release, IP3R1^R504Q vs IP3R1): 2.29 ± 0.06
Ca2+ release nHill ± SEM ([3]; IP3R1^R504Q): 1.3 ± 0.2
Release (%) ([3]; maximal Ca2+ release, IP3R1^R504Q): 61 ± 3%
Binding nHill ± SEM [4]: 1.5 ± 0.1
nHill ± SEM ([5]; CLM): 1.3 ± 0.2
Kd ([5]; Kd, CLM): 3.44 nM
fold greater affinity than IP3 ([5]; TEM): about 15 fold
nHill ± SEM ([5]; TEM): 1.0 ± 0.1
Kd ([5]; pKd ± SEM, TEM): 0.141 nM
Binding ΔpKd, IP3 / AdA ([5]; CLM): 1.14 ± 0.21
Binding ΔpKd, IP3 / AdA ([5]; TEM): 1.18 ± 0.12
Kd [6]: 2.81 nM
nHill ± SEM ([6]; NT^R568Q, TEM): 1.3 ± 0.2
Kd ([7]; Kd): 16.5 nM
nHill ± SEM [7]: 0.9 ± 0.1
fold greater affinity than IP3 [8]: ~20 fold
nHill ± SEM [8]: 1.3 ± 0.3
Kd ([8]; Kd): 0.31 nM
Binding ΔpKd, IP3 / AdA ([8]; pair IP3 / AdA): 1.37 ± 0.07
Kd [9]: 9.48 nM
Relative affinity ΔpKd, R568Q / wild-type IBC ([9]; IBC^R568Q vs IBC, CLM): 1.49 ± 0.11
fold reduction of affinity by the R568Q mutation ([9]; IBC^R568Q vs IBC, CLM): ~30 fold and 31 fold
nHill ± SEM ([9]; IBC^R568Q, CLM): 1.3 ± 0.6
Relative affinity ΔpKd, R504Q / wild-type IBC ([10]; IBC^R504Q vs IBC): 2.55 ± 0.05
fold reduction of affinity by the R504Q mutation ([10]; IBC^R504Q vs IBC): 353 fold
nHill ± SEM ([10]; IBC^R504Q): 1.5 ± 0.2
Kd ([10]; Kd, IBC^R504Q): 149 nM
SMILES: Nc1ncnc2c1ncn2[C@@H]1O[C@H](CO)[C@@H](O[C@H]2O[C@H](CO)[C@@H](OP(=O)(O)O)[C@H](OP(=O)(O)O)[C@H]2O)[C@H]1OP(=O)(O)O [AdA, adenophostin A]
fold greater affinity than IP3 [11]: about 18 fold
